ChEMBL document CHEMBL1155815, “Design, synthesis, and biological evaluation of Mannich bases of heterocyclic chalcone analogs as cytotoxic agents” (Bioorg Med Chem, 2008)
Converted amounts (≈) assume the structure as drawn. The source made the active and inactive calls. The rule behind the calls is not given here.

Experiments:
Format in all cases: functional, cell-based
MCF7 = test: Cytotoxicity against human MCF7 cells after 3 days by SRB assay; conditions: for EC50: MCF7, 72 h
In short: (§1)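 Cells grown in RPMI-1640 with HEPES, 0.25% sodium bicarbonate, 10% FBS and kanamycin. Freshly trypsinized cells were seeded at 1500–7500 per well and compounds added from DMSO-diluted stock. After 3 days, attached cells were fixed with cold 50% TCA, stained with 0.4% SRB, and absorbance read after dye solubilization. EC50 = 50% growth reduction, averaged over ≥3 independent determinations.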

PC-3 = test: Cytotoxicity against human PC3 cells after 3 days by SRB assay; conditions: for EC50: PC-3, 72 h; in short: as §1
KB [1] = test: Cytotoxicity against human KB cells after 3 days by SRB assay; conditions: for EC50: 72 h; in short: as §1
KB [2] = test: Cytotoxicity against vinblastine-resistant human KB cells after 3 days by SRB assay; conditions: in the assay text read “vincristine-resistant” for “vinblastine-resistant”; for EC50: 72 h; in short: as §1

Structure (SMILES)	EC50 (MCF7) [µg/mL]	EC50 (PC-3) [µg/mL]	EC50 (KB [1]) [µg/mL]	EC50 (KB [2]) [µg/mL]	Activity (PC-3)	Activity (MCF7)	Activity (KB [1])	Activity (KB [2])
O=C(/C=C/c1cccnc1)c1ccc(O)c(CN2CCOCC2)c1	0.29 (≈ 0.894 µM)	0.68 (≈ 2.1 µM)	2.11 (≈ 6.5 µM)	0.69 (≈ 2.13 µM)				
Cc1ccsc1/C=C/C(=O)c1cccc(O)c1CN1CCOCC1	1.12 (≈ 3.26 µM)	2.73 (≈ 7.95 µM)	5.7 (≈ 16.6 µM)	1.64 (≈ 4.78 µM)				
O=C(/C=C/c1cccs1)c1cccc(O)c1CN1CCOCC1	1.66 (≈ 5.04 µM)	1.09 (≈ 3.31 µM)	2.84 (≈ 8.62 µM)	2.15 (≈ 6.53 µM)				
O=C(/C=C/c1ccccn1)c1cc(CN2CCOCC2)c(O)c(CN2CCOCC2)c1	1.34 (≈ 3.16 µM)	1.72 (≈ 4.06 µM)	2.31 (≈ 5.45 µM)	2.27 (≈ 5.36 µM)				
COc1ccc(/C=C/C(=O)c2cccnc2)c(CN2CCCCC2)c1O	0.3 (≈ 0.851 µM)	6.77 (≈ 19.2 µM)	6.14 (≈ 17.4 µM)	2.64 (≈ 7.49 µM)				
CC(C)=CCOc1ccc(C(=O)/C=C/c2sccc2C)c(O)c1CN1CCOCC1	3.19 (≈ 7.46 µM)		8.43 (≈ 19.7 µM)	7.21 (≈ 16.9 µM)	inactive			
CCOc1cc(O)c(C(=O)/C=C/c2ccc(C)o2)cc1CN1CCOCC1					inactive	inactive	inactive	inactive
CCOc1cc(O)c(C(=O)/C=C/c2ccccc2)cc1CN1CCOCC1	5.24 (≈ 14.3 µM)	6.72 (≈ 18.3 µM)		9.92 (≈ 27 µM)			inactive	
O=C(/C=C/c1ccco1)c1cccc(O)c1CN1CCOCC1	4.7 (≈ 15 µM)	3.8 (≈ 12.1 µM)	5.63 (≈ 18 µM)	5.77 (≈ 18.4 µM)				
COc1cc(O)c(C(=O)/C=C/c2cccs2)cc1CN1CCOCC1	3.12 (≈ 8.68 µM)	6.6 (≈ 18.4 µM)	7.75 (≈ 21.6 µM)	6.25 (≈ 17.4 µM)				
O=C(/C=C/c1ccncc1)c1ccc(O)c(CN2CCOCC2)c1	0.15 (≈ 0.462 µM)	0.1 (≈ 0.308 µM)	0.74 (≈ 2.28 µM)	0.41 (≈ 1.26 µM)				
O=C(/C=C/c1ccccn1)c1ccc(CN2CCOCC2)c(O)c1CN1CCOCC1	0.46 (≈ 1.09 µM)	0.44 (≈ 1.04 µM)	0.82 (≈ 1.94 µM)	0.71 (≈ 1.68 µM)				
O=C(/C=C/c1ccccn1)c1ccc(O)c(CN2CCOCC2)c1O	0.08 (≈ 0.235 µM)	0.95 (≈ 2.79 µM)	1.54 (≈ 4.52 µM)	0.8 (≈ 2.35 µM)				
CCOc1cc(O)c(C(=O)/C=C/c2ccco2)cc1CN1CCOCC1	20 (≈ 56 µM)				inactive		inactive	inactive
COc1cc(O)c(C(=O)/C=C/c2cccnc2)cc1CN1CCOCC1	0.1 (≈ 0.282 µM)	0.84 (≈ 2.37 µM)		4.64 (≈ 13.1 µM)			inactive	
COc1cc(O)c(C(=O)/C=C/c2ccco2)cc1CN1CCOCC1	1.51 (≈ 4.4 µM)	16.8 (≈ 48.9 µM)	13.5 (≈ 39.4 µM)	8.12 (≈ 23.6 µM)				
O=C(/C=C/c1ccccn1)c1ccc(CN2CCOCC2)c(O)c1	0.43 (≈ 1.33 µM)	0.83 (≈ 2.56 µM)	1.3 (≈ 4.01 µM)	0.68 (≈ 2.1 µM)				
CCOc1cc(O)c(C(=O)/C=C/c2sccc2C)cc1CN1CCOCC1					inactive	inactive	inactive	inactive

Structure (SMILES)	EC50 (MCF7) [µg/mL]	EC50 (PC-3) [µg/mL]	EC50 (KB [1]) [µg/mL]	EC50 (KB [2]) [µg/mL]	Activity (PC-3)	Activity (MCF7)	Activity (KB [1])	Activity (KB [2])
O=C(/C=C/c1cccnc1)c1ccc(CN2CCOCC2)c(O)c1	0.67 (≈ 2.07 µM)	0.9 (≈ 2.77 µM)	2.17 (≈ 6.69 µM)	1.17 (≈ 3.61 µM)				
CCOc1cc(O)c(C(=O)/C=C/c2ccccn2)cc1CN1CCOCC1	4.13 (≈ 11.2 µM)	3.14 (≈ 8.52 µM)	5.72 (≈ 15.5 µM)	5.55 (≈ 15.1 µM)				
CCOc1cc(O)c(C(=O)/C=C/c2cccnc2)cc1CN1CCOCC1	10.6 (≈ 28.8 µM)				inactive		inactive	inactive
O=C(/C=C/c1ccccc1)c1cccc(O)c1CN1CCOCC1	0.28 (≈ 0.866 µM)	0.33 (≈ 1.02 µM)	0.83 (≈ 2.57 µM)	0.36 (≈ 1.11 µM)				
O=C(/C=C/c1ccco1)c1ccc(O)c(CN2CCOCC2)c1	4.87 (≈ 15.5 µM)	7.43 (≈ 23.7 µM)	6.12 (≈ 19.5 µM)	3.27 (≈ 10.4 µM)				
COc1ccc(/C=C/C(=O)c2cccs2)c(CN2CCCCC2)c1O	0.11 (≈ 0.308 µM)	2.02 (≈ 5.65 µM)	2.93 (≈ 8.2 µM)	2.09 (≈ 5.85 µM)				
CC(C)Oc1cc(O)c(C(=O)/C=C/c2cccs2)cc1CN1CCOCC1	0.24 (≈ 0.619 µM)	4.04 (≈ 10.4 µM)	9.44 (≈ 24.4 µM)	5.02 (≈ 13 µM)				
CC(C)Oc1ccc(C(=O)/C=C/c2cccs2)c(O)c1CN1CCOCC1	0.66 (≈ 1.7 µM)	2.8 (≈ 7.23 µM)	5.12 (≈ 13.2 µM)	1.45 (≈ 3.74 µM)				
O=C(/C=C/c1ccccc1)c1ccc(O)c(CN2CCOCC2)c1	0.15 (≈ 0.464 µM)	0.18 (≈ 0.557 µM)	2.11 (≈ 6.52 µM)	0.69 (≈ 2.13 µM)				
COc1ccc(/C=C/C(=O)c2ccco2)c(CN2CCCCC2)c1O	0.47 (≈ 1.38 µM)	3.07 (≈ 8.99 µM)	5.18 (≈ 15.2 µM)	2.61 (≈ 7.64 µM)				
COc1ccc(C(=O)/C=C/c2ccccn2)c(O)c1CN1CCOCC1	0.25 (≈ 0.705 µM)	10.5 (≈ 29.7 µM)	3.41 (≈ 9.62 µM)	1.13 (≈ 3.19 µM)				
Cc1ccsc1/C=C/C(=O)c1cc(CN2CCOCC2)c(O)c(CN2CCOCC2)c1	16.2 (≈ 36.6 µM)	12.1 (≈ 27.3 µM)	9.92 (≈ 22.4 µM)	12 (≈ 27.1 µM)				
O=C(/C=C/c1ccccn1)c1ccc(O)c(CN2CCOCC2)c1	0.12 (≈ 0.37 µM)	0.31 (≈ 0.956 µM)	0.73 (≈ 2.25 µM)	0.3 (≈ 0.925 µM)				
O=C(/C=C/c1ccncc1)c1ccc(CN2CCOCC2)c(O)c1	1.23 (≈ 3.79 µM)	1.87 (≈ 5.76 µM)	1.95 (≈ 6.01 µM)	2.62 (≈ 8.08 µM)				
COc1ccc(/C=C/C(=O)c2cccc(C)c2)c(CN2CCOCC2)c1O	0.42 (≈ 1.14 µM)	0.66 (≈ 1.8 µM)	1.12 (≈ 3.05 µM)	0.6 (≈ 1.63 µM)				
COc1cc(O)c(C(=O)/C=C/c2ccccc2)cc1CN1CCOCC1	0.03 (≈ 0.0849 µM)	0.78 (≈ 2.21 µM)	14.9 (≈ 42.2 µM)	3.5 (≈ 9.9 µM)				
COc1ccc(/C=C/C(=O)c2cc(CN3CCOCC3)c(OC)cc2O)cc1	2.74 (≈ 7.15 µM)	8.11 (≈ 21.2 µM)	9.6 (≈ 25 µM)	6.58 (≈ 17.2 µM)				
O=C(/C=C/c1cccs1)c1ccc(O)c(CN2CCOCC2)c1	5.62 (≈ 17.1 µM)	6.49 (≈ 19.7 µM)	5.14 (≈ 15.6 µM)	2.58 (≈ 7.83 µM)				
